A selection: hits, their analogues and other compounds. The true share with any hit is near 2.1%.
Runt-SMMHC FRET: inhibitors of human RUNX1 Runt domain binding to CBFb-SMMHC | AID 1434 | Q01196+Q13951 | inhibition, % at 20 µM | Cerulean-Runt/Venus-CBFb-SMMHC FRET ratio 530/480, 1 h | actives 0.74% (n = 220,000);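 active = mean inhibition across duplicate retests at 20 µM reaching about 50%, limit read from the data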;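 note: 0% = DMSO wells and 100% = wells with excess untagged CBFb-SMMHC; inhibitors lower the FRET ratio by blocking Runt binding to CBFb-SMMHC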
RanGTP-Impb inh: disruptors of Ran-importin-beta complex formation – biochemical, FRET, CFP-Ran, YFP-importin-beta, homogeneous, primary screen. cell-free CFP-Ran/YFP-importin-beta FRET ratio. inhibition, % (test concentration not listed). actives 1.1% (n = 300,000);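 active = more than half of the replicate wells show a fall in the fluorescence ratio signal beyond about 16%, limit read from the data, passing the limit was not always enough; inconclusive = exactly half of the replicate wells pass the set limit; inactive = fewer than half of replicates pass the limit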;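 note: 0% = DMSO wells and 100% = Ran loaded with GDP instead of GTP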
Pemphigus Ab inh: human desmoglein-3 autoantibody binding inhibition; binding (percent of control), % at 10 µM; actives 0.48% (n = 310,000); P32926; DSG3-coupled beads, scFv-anti-DSG3-GFP binding, flow cytometry; active compounds read low; AID 588358;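 active = binding more than 3 SD below its plate's average and above zero; inconclusive = below that plate limit but binding exactly zero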;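 note: hits lower antibody fragment binding to DSG3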
pCIP destab: p/CIP protein destabilization | F442A p/CIP-EGFP cells, EGFP fluorescence, 16 h | actives 0.01% (n = 290,000) | decrease of EGFP signal, % at 10 µM | Q05BA5;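 active = EGFP signal decrease of at least 30% at 10 µM or well 3 SD below plate mean, unless failing retest; inactive = the rest, including hits failing retest or dose response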
Target sequence (Q05BA5 1-1403): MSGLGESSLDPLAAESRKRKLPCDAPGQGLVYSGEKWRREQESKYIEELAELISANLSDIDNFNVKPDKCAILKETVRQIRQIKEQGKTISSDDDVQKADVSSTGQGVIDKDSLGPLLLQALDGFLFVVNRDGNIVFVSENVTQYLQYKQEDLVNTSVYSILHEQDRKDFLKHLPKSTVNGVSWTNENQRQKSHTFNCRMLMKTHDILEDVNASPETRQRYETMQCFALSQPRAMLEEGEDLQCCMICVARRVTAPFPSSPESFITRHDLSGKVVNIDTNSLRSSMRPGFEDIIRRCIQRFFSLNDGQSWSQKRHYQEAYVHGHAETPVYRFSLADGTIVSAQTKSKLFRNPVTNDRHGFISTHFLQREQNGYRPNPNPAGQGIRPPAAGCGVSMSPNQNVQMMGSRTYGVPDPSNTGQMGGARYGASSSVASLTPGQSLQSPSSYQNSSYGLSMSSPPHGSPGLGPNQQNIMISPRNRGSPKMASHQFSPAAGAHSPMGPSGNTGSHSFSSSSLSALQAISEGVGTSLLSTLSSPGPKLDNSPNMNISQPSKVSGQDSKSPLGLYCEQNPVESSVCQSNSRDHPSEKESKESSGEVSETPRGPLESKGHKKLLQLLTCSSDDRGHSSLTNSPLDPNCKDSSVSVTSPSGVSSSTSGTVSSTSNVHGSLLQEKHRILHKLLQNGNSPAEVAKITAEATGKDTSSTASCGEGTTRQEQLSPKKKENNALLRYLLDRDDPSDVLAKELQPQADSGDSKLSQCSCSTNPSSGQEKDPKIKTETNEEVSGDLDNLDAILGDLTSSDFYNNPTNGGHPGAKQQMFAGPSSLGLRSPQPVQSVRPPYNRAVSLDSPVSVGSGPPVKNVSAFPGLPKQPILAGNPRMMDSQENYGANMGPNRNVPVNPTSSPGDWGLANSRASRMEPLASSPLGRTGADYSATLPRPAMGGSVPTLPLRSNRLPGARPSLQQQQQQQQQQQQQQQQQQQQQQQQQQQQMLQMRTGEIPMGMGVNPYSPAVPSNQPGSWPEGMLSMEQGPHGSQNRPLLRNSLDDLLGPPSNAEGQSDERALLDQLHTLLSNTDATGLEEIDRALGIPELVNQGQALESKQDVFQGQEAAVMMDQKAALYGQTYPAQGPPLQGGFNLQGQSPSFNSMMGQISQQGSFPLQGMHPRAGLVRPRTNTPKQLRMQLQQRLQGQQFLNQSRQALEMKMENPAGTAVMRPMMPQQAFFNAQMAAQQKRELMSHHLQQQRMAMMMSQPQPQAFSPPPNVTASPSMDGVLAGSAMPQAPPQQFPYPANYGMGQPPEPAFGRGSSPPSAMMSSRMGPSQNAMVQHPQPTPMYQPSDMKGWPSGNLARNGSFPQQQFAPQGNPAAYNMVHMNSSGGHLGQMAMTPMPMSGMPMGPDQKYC
Runt-CBFb FRET: blocks binding of human RUNX1 Runt domain to CBFb; actives 0.46% (n = 220,000); Q01196+Q13951; Cerulean-Runt/Venus-CBFb FRET ratio 530/480, 1 h; inhibition, % at 20 µM;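 active = inhibition over about 50% at 20 µM in the single-dose screen, limit read from the data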;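 note: 0% = DMSO wells and 100% = excess unlabeled CBFb competitor control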
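Assay system: Cerulean-Runt domain fusion protein, energy donor; Signal: fluorescence energy transfer, 422 nm excitation, 530/480 nm emission; Timing: 1 h compound exposure, room temperature; Control set: unlabeled CBFb; Medium: Tris buffer pH 7.5 with salts and BSA; Compound: single test concentration of 20 µM, 1% DMSO final; Probe or stimulus: Venus-CBFb 100 nM.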
Hck-Nef inh: blocks Nef-activated human Hck kinase | Recombinant Hck-YEEI plus Nef, Z-Lyte FRET kinase assay | inhibition, % at 20 µM | actives 0.68% (n = 220,000) | AID 463187;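 active = Hck-Nef kinase inhibition above about 50%, limit read from the data; inactive = inhibition below that limit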;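 note: 0% = DMSO with Hck plus Nef and 100% = Hck alone without Nef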
The depositor's hits bear a star; ? = inconclusive; . = no result shown.

SMILES	Runt-SMMHC FRET	RanGTP-Impb inh	Pemphigus Ab inh	pCIP destab	Runt-CBFb FRET	Hck-Nef inh
COC(=O)c1c(N)n(Cc2ccc(OC)cc2)c2nc3ccccc3nc12	118*	.	93	-3	47	11
Cc1ccc(N2C(=O)NC(=O)/C(=C/c3ccc(-c4ccc(C(=O)O)c(Cl)c4)o3)C2=O)cc1	0	6	100	-14	18	52*
O=C1NC(=O)N(Cc2ccccc2)C(=O)/C1=C/c1cnc(-c2ccccc2)nc1	11	-2	97	-1	0	58*
Cc1cc(N2CCCC2)ccc1C=C(C#N)C#N	-162	0	.	-33	-86	12
O=C(O)CCn1cc(C=C2C(=O)NC(=O)NC2=O)c(-c2cc3ccccc3oc2=O)n1	7	1	106	-23	7	47
COc1ccc2c(c1)C1(C(=O)O)CC=CCC1(C(=O)O)C2 (centres undefined)	.	.	90	.	.	.
Nc1c(C(=O)NC2CCCC2)c2nc3ccccc3nc2n1CC1CCCO1 (centres undefined)	82*	97*	106	-12	22	45
COCCNC(=O)c1c(NC(=O)c2ccc(Br)o2)n(Cc2ccccc2)c2nc3ccccc3nc12	.	58*	79	-10	16	5
COC(=O)C1=C(c2cc3ccccc3s2)C[C@@H]2CC[C@H]1N2C(=O)NCCCOC(C)C	.	0	104	.	.	.
CCCCn1c(=O)c(C(=O)NCc2ccco2)c(O)c2ccccc21	3	-3	102	-15	-4	27
CC[C@@H](C(N)=O)N1CCCC1=O	-2	?	.	-7	0	.
CN(C)C(=O)Oc1noc2cc(Cl)ccc12	1	-2	.	-18	0	20
CCOC(=O)c1c(NS(=O)(=O)c2ccccc2)n(CCCOC)c2nc3ccccc3nc12	10	106*	82	-5	0	28
COC[C@H]1OC(=O)c2coc3c2[C@@]1(C)C1=C(C3=O)[C@@H]2CCC(=O)[C@@]2(C)C[C@H]1OC(C)=O	.	.	114	.	.	.
Cn1c(O)c(/C=N/NC(=O)c2ccncc2)c(=O)n(C)c1=S	81*	3	96	-5	44	-2
CCCCC(=O)N/N=C/c1c(O)n(CCc2ccccc2)c(=O)[nH]c1=O	0	2	92	-2	1	32
C[C@H]1CC[C@@H]2[C@@H](C)[C@H]3[C@H](C[C@H]4[C@@H]5CC=C6C[C@@H](O[C@@H]7O[C@H](CO)[C@H](O)[C@H](O[C@@H]8O[C@H](CO)[C@@H](O)[C@H](O)[C@H]8O)[C@H]7O[C@@H]7O[C@@H](C)[C@H](O)[C@@H](O)[C@H]7O)CC[C@]6(C)[C@H]5CC[C@]34C)N2C1	24	17*	106	39	8	-3
Cc1csc(=N)n1Cc1ccccc1	5	5	96	-3	1	1
O=C1CC=C2C3CC4N(CCC45c4cc(O)c(O)cc4N1C25)CC3=CCBr (centres undefined)	.	.	54*	.	.	.
COCCCNC(=O)c1c(NC(=O)c2ccco2)n(Cc2ccccc2)c2nc3ccccc3nc12	.	44*	99	-31	42	12
Cc1c(CC(=O)N2C[C@H]3C[C@@H](C2)c2cccc(=O)n2C3)c(=O)oc2cc(O)c(Cl)cc12	.	75*	102	-11	.	.
O=C(O)CCC(=O)NCCC1=c2ccccc2=N/C1=C\c1c(O)n(Cc2ccc(F)cc2)c(=S)[nH]c1=O	58*	1	67*	1	14	22
O=C1C2C3CCC(O3)C2C(=O)N1CCO (centres undefined)	0	1	105	-3	2	12
COC1/C=C/C=C(\C)Cc2cc(O)c(Cl)c(c2)N(C)C(=O)CC(OC(=O)C(C)C)C2(C)OC2C(C)C2CC1(O)NC(=O)O2 (centres undefined)	.	.	87	.	.	.
N#Cc1c(Cl)nc(Cl)c2c1CCN(Cc1ccccc1)C2	61*	0	98	0	22	24
SMILES	Runt-SMMHC FRET	RanGTP-Impb inh	Pemphigus Ab inh	pCIP destab	Runt-CBFb FRET	Hck-Nef inh
O=C(CCNC(=O)N1C[C@H]2C[C@@H](C1)c1cccc(=O)n1C2)Nc1ccc(F)cc1	.	1	80*	11	.	.
Cc1c(C)c2cc(Cl)c(OCC(=O)N3C[C@H]4C[C@@H](C3)c3cccc(=O)n3C4)cc2oc1=O	.	0	.	7	.	.
COC(=O)C1=C(c2ccc(F)cc2OCc2ccccc2)C[C@@H]2CC[C@H]1N2C(=O)NC1Cc2ccccc2C1	.	.	98	.	.	.
Cc1nc(N2CCN(Cc3ccc4c(c3)OCO4)CC2)[nH]c(=O)c1C	.	?	95	4	.	.
Cc1ccccc1C(=O)N1Cc2ccccc2-n2nncc2C1	.	.	101	.	.	.
CCOC(=O)c1c(N)n(Cc2ccc(OC)cc2)c2nc3ccccc3nc12	110*	12	.	-6	47	25
Cn1c(O)c(/C=C/C=Nc2ccccc2)c(=O)n(C)c1=O	69*	33*	103	-22	35	2
Cc1c(C(=O)N2CCC3(CC2)OCCO3)sc2ncnc(N3CCN(c4ccccn4)CC3)c12	-1	.	86	14	1	-8
CC(C)CCn1c(N)c(C(=O)NCc2cccs2)c2nc3ccccc3nc21	20	50*	92	-10	2	4
COc1ccc(CCNC(=O)COC(=O)Cc2ccccc2)cc1	0	0	101	-7	-2	-1
CCCCNC(=O)c1c(N)n(CCCOC)c2nc3ccccc3nc12	54*	106*	108	-15	5	48
COc1ccc(Cl)cc1C(=O)C1CCCN(Cc2cnc(C)s2)C1 (centres undefined)	2	7	112	-22	0	-1
Cc1cc(C)cc(NC(=O)CCNC(=O)N2C[C@H]3C[C@@H](C2)c2cccc(=O)n2C3)c1	.	-1	102	-1	.	.
OC(CCNCCc1c[nH]c2ccccc12)C(F)(F)F (centres undefined)	-2	-5	117	1	-1	12
C=CCC1(CCCCC)C(=O)NC(=S)NC1=O	.	.	101	.	.	.
CCCCCCC(=O)N/N=C/c1c(O)n(CCCC)c(=S)[nH]c1=O	4	5	113	-6	4	14
COCCOC(=O)c1c(N)n(Cc2ccco2)c2nc3ccccc3nc12	74	19*	105	-15	.	31
O=C1C(=O)N(c2ccccc2)P(=O)(N(CCCl)CCCl)N1c1ccccc1	.	.	117	.	.	.
C=CCNC(=O)c1c(N)n(CCN2CCOCC2)c2nc3ccccc3nc12	44	80*	101	-4	81*	50*
Cc1ccccc1-n1c(O)c(/C=N/NC(=O)c2ccccc2O)c(=O)[nH]c1=S	59*	5	96	0	29	6
O=C(Cn1cnc2sc3c(c2c1=O)CCCC3)NCCCC(=O)N1CCC2(CC1)OCCO2	4	8	.	-11	2	-2
